G6PDH CS = inhibits Leuconostoc G6PDH, flagging false hits in G6PDH-based assays; 200,000 tested, 0.12% active; AID 1020; Purified L. mesenteroides G6PDH, diaphorase/resazurin coupled fluorescence, 45 min; inhibition, % at 5 µM; in the data active = inhibition above about 50%
TbHK1 inh = blocks Trypanosoma brucei hexokinase 1 activity; 220,000 tested, 0.11% active; recombinant TbHK1, G6PDH-coupled NADH A340; inhibition, % at 10 µM;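 active = inhibition of 50% or more in the single-dose primary screen; inactive = inhibition below 50%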
HKDC1 inh = inhibitors of human hexokinase HKDC1 | Q2TB90 | recombinant HKDC1, G6PDH/diaphorase resazurin coupled fluorescence | inhibition, % at 20 µM | 340,000 tested, 0.16% active | AID 493160;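 active = inhibition above about 35% when tested at 20 µM, limit read from the data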;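 also: plate controls were DMSO wells with enzyme for no effect and DMSO wells lacking enzyme for full effect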
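test system = in-house recombinant HK5 (HKDC1) enzyme | amount = HKDC1 at 5 µg/mL | control set = DMSO-enzyme wells negative, buffer-substituted wells positive | compound = one dose of 20 µM, 1% DMSO | schedule = reaction time 90 min, room temperature, protected from light | technique = resorufin fluorescence at 613 nm | reagent = glucose with 1 mM ATP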
PfG6PD inh = PfG6PD (Plasmodium falciparum) enzyme inhibition; inhibition, % at 20 µM; PfGluPho enzyme, NADPH resazurin-diaphorase fluorescence; AID 504690; 350,000 tested, 0.78% active;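 active = inhibition reaching at least a set limit at 20 µM in the primary screen, cut at about 59% in these data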;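 also: 0% = DMSO wells with substrate and 100% = DMSO wells lacking glucose-6-phosphate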
Diaphorase inh = inhibits diaphorase or chemically oxidizes, flagging diaphorase assay artifacts; diaphorase resazurin-to-resorufin fluorescence, NADH, 16 min; bacterial (C. kluyveri) enzyme, not human; inhibition, % at 20 µM; 190,000 tested, 0.69% active;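 active = primary screen inhibition at 20 µM above a set limit, cut at about 50% in these data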;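 also: plate controls were DMSO with full reaction for no effect and wells lacking NADH for full effect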
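Assay system: diaphorase enzyme from Clostridium kluyveri. Quantity: enzyme working solution with 0.14 U/mL diaphorase. Schedule: reaction incubation of 16 min at room temperature. Technique: resorufin fluorescence, excitation 544 nm, emission 590 nm. Controls: No-NADH positive control and DMSO neutral control.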
HKDC1 act conf = HKDC1 (human) activation, single-dose confirmed | recombinant HKDC1, G6PDH/diaphorase resazurin fluorescence; stronger effect = lower value | shares compounds with HKDC1 inh | inhibition, % at 20 µM | 740 tested, 14% active;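 active = inhibition at or below a set negative limit, negative inhibition meaning the enzyme was activated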
The depositor's hits bear a star; x = no result given. Hits are enriched below; roughly 1.2% of the tested compounds scored in any of these assays.

SMILES	G6PDH CS	TbHK1 inh	HKDC1 inh	PfG6PD inh	Diaphorase inh	HKDC1 act conf
O=C(c1cc(-c2ccc(F)cc2)nc2ccccc12)N1CCC1	x	x	10	-14	x	x
O=C1OC(c2ccccc2)=N/C1=C/c1cccc(OC(=O)c2cccs2)c1	x	-5	39*	-17	x	-9
O=C1C(=Cc2cccs2)C(=O)c2ccccc21	1	36	-2	-13	-4	x
COC1C(CO)OC(n2c3c(Cl)cccc3c3c4c(c5c6cccc(Cl)c6[nH]c5c32)C(=O)NC4=O)C(O)C1O (stereo not drawn)	x	x	-4	18	x	x
C/C(Cn1nnc([N+](=O)[O-])n1)=N\NC(=O)c1ccccc1Cl	11	0	-2	56	16	x
Cc1ccc(C2=NNC(=Nc3ccc(F)cc3)SC2)cc1	4	-7	-70	9	16	-80*
COc1ccc(NS(=O)(=O)c2cccc(C(=O)NNC(=O)CN3C(=O)NC(C)(C)C3=O)c2)cc1	x	x	-2	-13	x	x
Cc1ccccc1NC(=O)CNC(=O)N1CC(=O)Nc2ccccc21	x	x	x	-10	x	x
COc1ccc(CN2CCN(CCSc3ccc(C)cc3)CC2)c(OC)c1OC	x	x	0	9	x	x
COc1ccccc1-n1c(SC)nc2c(sc(=S)n2-c2ccccc2)c1=O	x	x	-2	-5	x	x
COc1cc(-c2ccc(Nc3ccccc3C(=O)O)c(OC)c2)ccc1Nc1ccccc1C(=O)O	x	-16	42*	1	x	-6
O=C1CSC(=S)N1N=Cc1ccccc1O	x	x	-42	47	x	-9
CC(=NNC(=O)c1ccncc1)c1ccc(O)cc1O	x	x	-40	-38	x	-4
CC(=O)Nc1ccc(Oc2ccc(S(=O)(=O)N3CCCC3)cn2)cc1	x	x	1	7	x	x
O=S(=O)(Nc1ccc(O)c2ccccc12)c1cccs1	x	x	51*	36	x	31
O=C1NN(c2ccc(F)c(Cl)c2)C(=O)/C1=C\c1cccc(OC(=O)c2cccs2)c1	0	0	44*	0	16	27
Cc1ccccc1C(=O)Nc1nnc(CC(=O)N/N=C/c2ccncc2)s1	x	-6	-6	-7	x	x
C#CCOCCOCCOCCNc1nc(N2CCN(C(=O)CCCCCCCCCCNC(=O)[C@H](CCCCN)n3cc(C[C@@H](C)CC)nn3)CC2)nc(N2CCN(C(=O)CCCCCCCCCCNC(=O)[C@H](CCCN=C(N)N)n3cc(C[C@@H](C)CC)nn3)CC2)n1	x	x	16	52	x	x
COc1ccc(C(=O)NCCS(=O)(=O)N2CCCC2)cc1	x	x	-3	-4	x	x
CC(=O)C1=C(C)NC(=O)CC1c1ccc(F)cc1 (stereo not drawn)	4	-4	-12	14	4	x
CC(=O)Nc1ccc2c3c(cccc13)C(=O)N(c1ccccc1)C2=O	2	-14	-8	0	18	x
COc1ccccc1N1CCN(S(=O)(=O)CCNC(=O)c2cccs2)CC1	x	x	x	-30	x	x
CCN(CC(=O)Nc1c(F)cccc1F)C(=O)/C=C/c1ccc2ccccc2n1	x	x	33	-2	x	13
COC(=O)CCC(=O)OC1(C)C(=O)C2=COC(c3ccc(OC)cc3)=CC2=C(Br)C1=O (stereo not drawn)	x	-24	37*	8	x	0
Cc1cccc(N=C2NN=C(c3c(C)[nH]c4ccccc34)CS2)c1	11	-16	-41	28	20	-18
SMILES	G6PDH CS	TbHK1 inh	HKDC1 inh	PfG6PD inh	Diaphorase inh	HKDC1 act conf
Cc1ccc(-c2cc3c(nn2)-c2ccccc2C3=O)cc1	x	-12	-6	-2	x	x
CCOc1ccc(-n2c(=S)sc3c(=O)[nH]c(SCC(=O)NC(C)CC)nc32)cc1 (stereo not drawn)	1	-32	-6	-20	32	x
CC(C)NC(=O)N(C)C[C@H]1Oc2ccc(NS(=O)(=O)c3ccccc3)cc2C(=O)N([C@H](C)CO)C[C@H]1C	x	x	2	-7	x	x
COc1ccc2[nH]c3c4c(ccc3c2c1)C(=O)C=CC4=O	x	-13	51*	90*	x	33
CCN(C(=S)Nc1cccnc1)c1ccccc1	7	-2	0	7	19	x
Cc1noc(C)c1COC(=O)[C@H](C)NS(=O)(=O)c1ccc(Cl)c(Cl)c1	8	-4	-7	-11	14	x
Cc1ccc(NC(=O)CN2C(=O)S/C(=C\c3ccc(-c4cccc(C(=O)O)c4C)o3)C2=O)cc1C	2	34	33	-13	110*	-26
O/C=c1\ccc2cccc3nc(C(F)(F)F)nc1c23	x	x	40*	10	x	21
COc1ccc(CN(C)S(=O)(=O)c2nnc(NC(=O)c3ccccc3OC)s2)cc1OC	x	x	0	10	x	x
COc1ccccc1N(CC(=O)Nc1ccc2c(c1)OCCO2)S(=O)(=O)c1ccc(C)cc1	x	x	4	3	x	x
Nc1c2c(nc3ccc(Br)cc13)N(c1ccccc1)CC2	0	-10	-7	20	26	x
O=C(O)[C@@H](c1ccccc1)N1Cc2ccccc2C1=O	4	-2	52*	-4	-8	44
